In ChEMBL document CHEMBL5724801, “EUbOPEN Chemogenomics Library - Multiplex” (2024):
“And” between values parts separate entries of the source, which are not always exact repeats. Identical values can stand only once.

System: U2OS
Assay: Multiplex assay against U2OS
Type: toxicity, cell-based
Details: human
How it was run: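 Compound was added to live cells that had been stained at seeding with Hoechst33342, BioTracker Green Microtubule Cytoskeleton Dye, MitoTracker Red and Annexin V Alexa Fluor 680, and imaging followed on a CQ1 microscope at 37°C and 5% CO2. CellPathfinder machine-learning gating divided cells into Hoechst high-intensity objects or normal cells, normal cells into healthy, pyknosed or fragmented nuclei, and pyknosed cells into mitotic or apoptotic. Tubulin, mitochondrial-mass and membrane-permeability phenotypes are per cents of healthy-nucleus cells.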

[1] = 12 h, 1 µM, compound concentration 1 uM
[2] = 12 h, 10 µM, compound concentration 10 uM
[3] = 24 h, 1 µM, compound concentration 1 uM
[4] = 24 h, 10 µM, compound concentration 10 uM
[5] = 48 h, 1 µM, compound concentration 1 uM
[6] = 48 h, 10 µM, compound concentration 10 uM

O=S(=O)(c1ccccc1)c1cnc2c(N3CCNCC3)cccc2c1 [INTEPIRDINE]
Population Apoptotic (%) [1]: 76% and 70%
Population Fragmented Nuclei (%) [1]: 23% and 17%
Population Healthy Nuclei (%) [1]: 68% and 71%
Population Hoechst High Intensity Objects (%) [1]: 1% and 0%
Population Membrane Permeable-Phenotype (%) [1]: 6% and 7%
Population Mitochondria Different-Phenotype (%) [1]: 3% and 6%
Population Mitotic Cells (%) [1]: 23% and 30%
Population Normal (%) [1]: 98% and 100%
Population Pyknosed Nuclei (%) [1]: 7% and 11%
Population Tubulin-Different-Phenotype (%) [1]: 4% and 7%
Population Apoptotic (%) [2]: 58% and 85%
Population Fragmented Nuclei (%) [2]: 25% and 10%
Population Healthy Nuclei (%) [2]: 61% and 79%
Population Hoechst High Intensity Objects (%) [2]: 3% and 2%
Population Membrane Permeable-Phenotype (%) [2]: 23% and 12%
Population Mitochondria Different-Phenotype (%) [2]: 11% and 13%
Population Mitotic Cells (%) [2]: 41% and 14%
Population Normal (%) [2]: 96% and 97%
Population Pyknosed Nuclei (%) [2]: 12% and 10%
Population Tubulin-Different-Phenotype (%) [2]: 14% and 10%
Total Cell Count [2]: 204 and 139
Population Apoptotic (%) [3]: 80% and 69%
Population Fragmented Nuclei (%) [3]: 22% and 14%
Population Healthy Nuclei (%) [3]: 67% and 73%
Population Hoechst High Intensity Objects (%) [3]: 2% and 0%
Population Membrane Permeable-Phenotype (%) [3]: 7% and 3%
Population Mitochondria Different-Phenotype (%) [3]: 2% and 3%
Population Mitotic Cells (%) [3]: 19% and 30%
Population Normal (%) [3]: 97% and 99%
Population Pyknosed Nuclei (%) [3]: 9% and 12%
Population Tubulin-Different-Phenotype (%) [3]: 4% and 1%
Total Cell Count [3]: 319 and 108
Population Apoptotic (%) [4]: 72% and 77%
Population Fragmented Nuclei (%) [4]: 23% and 10%
Population Healthy Nuclei (%) [4]: 60% and 77%
Population Hoechst High Intensity Objects (%) [4]: 3% and 0%
Population Membrane Permeable-Phenotype (%) [4]: 17% and 10%
Population Mitochondria Different-Phenotype (%) [4]: 14% and 17%
Population Mitotic Cells (%) [4]: 27% and 22%
Population Normal (%) [4]: 96% and 99%
Population Pyknosed Nuclei (%) [4]: 16% and 11%
Population Tubulin-Different-Phenotype (%) [4]: 10% and 6%
Total Cell Count [4]: 233 and 156
Population Apoptotic (%) [5]: 89% and 76%
Population Fragmented Nuclei (%) [5]: 15% and 13%
Population Healthy Nuclei (%) [5]: 70% and 68%
Population Hoechst High Intensity Objects (%) [5]: 3%
Population Membrane Permeable-Phenotype (%) [5]: 6% and 3%
Population Mitochondria Different-Phenotype (%) [5]: 4% and 2%
Population Mitotic Cells (%) [5]: 10% and 23%
Population Normal (%) [5]: 96%
Population Pyknosed Nuclei (%) [5]: 14% and 18%
Population Tubulin-Different-Phenotype (%) [5]: 4% and 2%
Total Cell Count [5]: 416 and 148
Population Apoptotic (%) [6]: 78% and 95%
Population Fragmented Nuclei (%) [6]: 22% and 13%
Population Healthy Nuclei (%) [6]: 59% and 75%
Population Hoechst High Intensity Objects (%) [6]: 4% and 2%
Population Membrane Permeable-Phenotype (%) [6]: 15% and 10%
Population Mitochondria Different-Phenotype (%) [6]: 7% and 12%
Population Normal (%) [6]: 95% and 97%
Population Pyknosed Nuclei (%) [6]: 17% and 11%
Population Tubulin-Different-Phenotype (%) [6]: 6% and 4%
Total Cell Count [6]: 302 and 201

C[C@@H]1C[C@H]2[C@@H]3CCC4=CC(=O)C=C[C@]4(C)[C@@]3(F)[C@@H](O)C[C@]2(C)[C@@]1(O)C(=O)CO [DEXAMETHASONE]
Population Apoptotic (%) [1]: 77% and 80%
Population Fragmented Nuclei (%) [1]: 21% and 20%
Population Healthy Nuclei (%) [1]: 70% and 75%
Population Hoechst High Intensity Objects (%) [1]: 2% and 0%
Population Membrane Permeable-Phenotype (%) [1]: 2% and 4%
Population Mitochondria Different-Phenotype (%) [1]: 0% and 1%
Population Mitotic Cells (%) [1]: 22% and 20%
Population Normal (%) [1]: 97% and 99%
Population Pyknosed Nuclei (%) [1]: 7% and 4%
Population Tubulin-Different-Phenotype (%) [1]: 1% and 3%
Total Cell Count [1]: 238 and 124
Population Apoptotic (%) [2]: 80% and 84%
Population Fragmented Nuclei (%) [2]: 20% and 16%
Population Healthy Nuclei (%) [2]: 69% and 76%
Population Hoechst High Intensity Objects (%) [2]: 2% and 0%
Population Membrane Permeable-Phenotype (%) [2]: 6% and 7%
Population Mitochondria Different-Phenotype (%) [2]: 1% and 2%
Population Mitotic Cells (%) [2]: 19% and 15%
Population Normal (%) [2]: 97% and 100%
Population Pyknosed Nuclei (%) [2]: 9% and 7%
Population Tubulin-Different-Phenotype (%) [2]: 2% and 3%
Total Cell Count [2]: 319
Population Apoptotic (%) [3]: 96% and 90%
Population Fragmented Nuclei (%) [3]: 19% and 18%
Population Healthy Nuclei (%) [3]: 71% and 73%
Population Hoechst High Intensity Objects (%) [3]: 2%
Population Membrane Permeable-Phenotype (%) [3]: 4% and 6%
Population Mitochondria Different-Phenotype (%) [3]: 2% and 0%
Population Mitotic Cells (%) [3]: 4% and 9%
Population Normal (%) [3]: 97%
Population Pyknosed Nuclei (%) [3]: 8% and 7%
Population Tubulin-Different-Phenotype (%) [3]: 2% and 4%
Total Cell Count [3]: 288
Population Apoptotic (%) [4]: 82% and 75%
Population Fragmented Nuclei (%) [4]: 17% and 14%
Population Healthy Nuclei (%) [4]: 74% and 79%
Population Hoechst High Intensity Objects (%) [4]: 1% and 0%
Population Membrane Permeable-Phenotype (%) [4]: 6%
Population Mitochondria Different-Phenotype (%) [4]: 0% and 2%
Population Mitotic Cells (%) [4]: 17% and 25%
Population Normal (%) [4]: 98% and 99%
Population Pyknosed Nuclei (%) [4]: 7% and 5%
Population Tubulin-Different-Phenotype (%) [4]: 2%
Total Cell Count [4]: 378 and 219
Population Apoptotic (%) [5]: 84% and 71%
Population Fragmented Nuclei (%) [5]: 20% and 17%
Population Healthy Nuclei (%) [5]: 72% and 74%
Population Hoechst High Intensity Objects (%) [5]: 1% and 2%
Population Membrane Permeable-Phenotype (%) [5]: 1% and 3%
Population Mitochondria Different-Phenotype (%) [5]: 1% and 3%
Population Mitotic Cells (%) [5]: 16% and 28%
Population Normal (%) [5]: 98% and 97%
Population Pyknosed Nuclei (%) [5]: 6% and 7%
Population Tubulin-Different-Phenotype (%) [5]: 0% and 4%
Total Cell Count [5]: 391 and 186
Population Apoptotic (%) [6]: 92% and 86%
Population Fragmented Nuclei (%) [6]: 14% and 16%
Population Healthy Nuclei (%) [6]: 77% and 76%
Population Hoechst High Intensity Objects (%) [6]: 2%
Population Membrane Permeable-Phenotype (%) [6]: 4% and 5%
Population Mitochondria Different-Phenotype (%) [6]: 1% and 0%
Population Mitotic Cells (%) [6]: 7% and 13%
Population Normal (%) [6]: 97%
Population Pyknosed Nuclei (%) [6]: 8% and 7%
Population Tubulin-Different-Phenotype (%) [6]: 1%
Total Cell Count [6]: 497 and 294

N[C@](CC1c2ccccc2Oc2ccccc21)(C(=O)O)[C@H]1C[C@@H]1C(=O)O
Population Apoptotic (%) [1]: 80% and 72%
Population Fragmented Nuclei (%) [1]: 22% and 10%
Population Healthy Nuclei (%) [1]: 67% and 79%
Population Hoechst High Intensity Objects (%) [1]: 1%
Population Membrane Permeable-Phenotype (%) [1]: 6% and 1%
Population Mitochondria Different-Phenotype (%) [1]: 2% and 8%
Population Mitotic Cells (%) [1]: 20% and 27%
Population Normal (%) [1]: 98%
Population Pyknosed Nuclei (%) [1]: 9%
Population Tubulin-Different-Phenotype (%) [1]: 4% and 3%
Total Cell Count [1]: 218 and 114
Population Apoptotic (%) [2]: 84% and 83%
Population Fragmented Nuclei (%) [2]: 18% and 19%
Population Healthy Nuclei (%) [2]: 72% and 76%
Population Hoechst High Intensity Objects (%) [2]: 3% and 0%
Population Membrane Permeable-Phenotype (%) [2]: 5% and 7%
Population Mitochondria Different-Phenotype (%) [2]: 3% and 0%
Population Mitotic Cells (%) [2]: 16%
Population Normal (%) [2]: 96% and 100%
Population Pyknosed Nuclei (%) [2]: 8% and 4%
Population Tubulin-Different-Phenotype (%) [2]: 2%
Total Cell Count [2]: 295 and 141
Population Apoptotic (%) [3]: 78% and 63%
Population Fragmented Nuclei (%) [3]: 20% and 14%
Population Healthy Nuclei (%) [3]: 70% and 77%
Population Hoechst High Intensity Objects (%) [3]: 1% and 0%
Population Membrane Permeable-Phenotype (%) [3]: 1% and 4%
Population Mitochondria Different-Phenotype (%) [3]: 1% and 5%
Population Mitotic Cells (%) [3]: 21% and 36%
Population Normal (%) [3]: 98% and 99%
Population Pyknosed Nuclei (%) [3]: 8%
Population Tubulin-Different-Phenotype (%) [3]: 1% and 2%
Total Cell Count [3]: 272 and 137
Population Apoptotic (%) [4]: 80% and 81%
Population Fragmented Nuclei (%) [4]: 13% and 15%
Population Healthy Nuclei (%) [4]: 79% and 77%
Population Hoechst High Intensity Objects (%) [4]: 3% and 0%
Population Membrane Permeable-Phenotype (%) [4]: 3% and 8%
Population Mitochondria Different-Phenotype (%) [4]: 3% and 1%
Population Mitotic Cells (%) [4]: 20% and 18%
Population Normal (%) [4]: 96% and 99%
Population Pyknosed Nuclei (%) [4]: 7% and 6%
Population Tubulin-Different-Phenotype (%) [4]: 1% and 3%
Total Cell Count [4]: 365 and 164
Population Apoptotic (%) [5]: 89% and 85%
Population Fragmented Nuclei (%) [5]: 14% and 16%
Population Healthy Nuclei (%) [5]: 75% and 72%
Population Hoechst High Intensity Objects (%) [5]: 2% and 1%
Population Membrane Permeable-Phenotype (%) [5]: 3% and 5%
Population Mitochondria Different-Phenotype (%) [5]: 1% and 3%
Population Mitotic Cells (%) [5]: 10% and 15%
Population Normal (%) [5]: 97% and 98%
Population Pyknosed Nuclei (%) [5]: 9% and 10%
Population Tubulin-Different-Phenotype (%) [5]: 1% and 4%
Total Cell Count [5]: 403 and 190
Population Apoptotic (%) [6]: 90% and 81%
Population Fragmented Nuclei (%) [6]: 15% and 12%
Population Healthy Nuclei (%) [6]: 77% and 78%
Population Hoechst High Intensity Objects (%) [6]: 1% and 0%
Population Membrane Permeable-Phenotype (%) [6]: 4% and 7%
Population Mitochondria Different-Phenotype (%) [6]: 3% and 1%
Population Mitotic Cells (%) [6]: 10% and 18%
Population Normal (%) [6]: 98% and 100%
Population Pyknosed Nuclei (%) [6]: 7% and 9%
Population Tubulin-Different-Phenotype (%) [6]: 2% and 3%
Total Cell Count [6]: 554 and 238
